Screening results as filed in PubChem BioAssay.
This is a sample that favours compounds with a hit; in the whole collection about 2.6% have one here.
rCAG binder: r(CAG) repeat RNA binding; AID 651821; inhibition, % at 3 µM; TO-PRO-1 dye displacement fluorescence; 370,000 compounds, 1.3% hits;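 active = inhibition above the plate cutoff, the mean of all test compounds on that plate plus 3 SD, cut at about 35% in these data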;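 note: 0% = DMSO alone and 100% = 100 µM mitoxantrone as full dye displacement; higher means more dye released from RNA so lower well fluorescence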
NR1D1 modulator: modulates human Rev-erb alpha binding to DNA. 370,000 compounds, 0.79% hits. activity, % at 10 µM. AID 1259318. Rev-erbα–FITC-DNA binding, fluorescence polarization, 90 min;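 active = activity above about 14%, limit read from the data; passing the limit was not always enough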;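 note: 0% = DMSO wells with 35 nM protein and 100% = DMSO wells with 750 nM protein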
NR2E3 ag-1: activates human photoreceptor nuclear receptor NR2E3. Q9Y5X4. GST-NR2E3/biotin-RetCOR TR-FRET, 1536-well. inhibition of corepressor binding, % at 4.78 µM. 320,000 compounds, 0.12% hits. AID 2300;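 active = percent inhibition above the cutoff of mean plus 3 SD of all tested compounds, set per screening campaign, cut at about 20% in these data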;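 note: 0% = DMSO wells and 100% = biotin wells as full block of FRET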
Target sequence (Q9Y5X4 whole entry, looked up): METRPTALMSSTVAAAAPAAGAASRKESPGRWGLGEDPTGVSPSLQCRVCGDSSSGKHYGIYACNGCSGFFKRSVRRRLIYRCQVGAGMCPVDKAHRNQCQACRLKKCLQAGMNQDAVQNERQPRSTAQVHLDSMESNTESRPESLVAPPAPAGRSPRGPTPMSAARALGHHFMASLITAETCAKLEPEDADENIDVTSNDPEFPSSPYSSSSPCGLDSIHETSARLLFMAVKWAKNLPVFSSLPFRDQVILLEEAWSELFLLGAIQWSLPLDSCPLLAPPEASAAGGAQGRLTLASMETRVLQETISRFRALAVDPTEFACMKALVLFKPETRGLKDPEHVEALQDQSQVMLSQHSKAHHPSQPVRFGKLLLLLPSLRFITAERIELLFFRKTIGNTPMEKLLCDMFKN
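Material – GST-tagged NR2E3 plus biotinylated RetCOR corepressor · Quantity – NR2E3 fusion 1.35 nM · Times – 5 h incubation at 4 °C · Medium – pH 7.5 Tris-based buffer · Technique – TR-FRET, Eu(K)-anti-GST donor, streptavidin-D2 acceptor, ex 340, em 617/671 nm · Benchmarks – high control biotin, low control 0.6% DMSO · Format – 1536-well plates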
NR2E3 ag-2: human photoreceptor-specific nuclear receptor agonism; 360,000 compounds, 0.35% hits; CHO-S Gal4-NCOR/VP16-NR2E3 two-hybrid, luciferase; inhibition of corepressor binding, % at 3.98 µM; Q9Y5X4; AID 602229;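 active = inhibition above the mean of all tested compounds plus 3 SD, cut at about 70% in these data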;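 note: 0% = DMSO with NR2E3 transfected cells and 100% = cells lacking NR2E3 construct; higher means lower luciferase signal from less NR2E3 corepressor binding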
PG9 Ab binder: binds the HIV-1 gp120 antibody PG9. TR-FRET gp120-PG9 antibody binding. inhibition, % at 6.7 µM. 360,000 compounds, 0.43% hits; in the data active = inhibition above about 8.5%
PG9 bind confirm: confirmation of small molecules binding HIV-1 gp120 antibody PG9; 1,500 compounds, 90% hits; AID 651571; shares compounds with PG9 Ab binder; inhibition, % at 6.7 µM; TR-FRET PG9 antibody binding, biochemical; in the data active = inhibition above about 9%
PGV04 Ab binding: counter-screen for PG9 binders: binding control antibody PGV04; inhibition, % at 6.7 µM; 1,500 compounds, 95% hits; shares compounds with PG9 Ab binder; TR-FRET PGV04 antibody-gp120 binding, biochemical; in the data active = inhibition above about 9.5%
PG9 bind DR: PG9 antibody binding, dose response | TR-FRET PG9 antibody-gp120 binding inhibition | 95 tested, under 10 active | shares compounds with PG9 Ab binder | IC50, µM; in the data active = IC50 below about 10 µM
PGV04 binding DR: counter-screen for PG9 binders: binding to control antibody PGV04; shares compounds with PG9 Ab binder; TR-FRET binding to control antibody PGV04; IC50, µM; 95 compounds, 20% hits
PG126 binding DR: counter-screen for PG9 binders: binding to control antibody PG126. shares compounds with PG9 Ab binder. TR-FRET binding to antibody PG126, counterscreen. IC50, µM. 95 compounds, 20% hits
Rev-erbA confirm: Rev-erb alpha (human) modulation, hit confirmation; shares compounds with NR1D1 modulator; Rev-erb alpha FITC-DNA binding, fluorescence polarization, 90 min; activation, % at 25 µM; 3,000 compounds, 61% hits; AID 1259319;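 active = activation at or above a set limit, or at least 3 SD above the negative control mean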;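 note: 0% = 35 nM protein with DMSO and 100% = 750 nM protein high control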
RORg DNA counter: counter-screen for Rev-erb alpha modulators: RORgamma DNA binding | IC50, µM | 910 compounds, 8% hits | shares compounds with NR1D1 modulator | AID 1259320 | purified RORgamma protein-FITC-DNA binding, fluorescence polarization;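 active = Compounds whose fitted half-maximal concentration for disrupting protein-DNA binding is below 10 micromolar; the record names Rev-erb in its text, so the target is in doubt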
* marks the source's active call; other numbers are inactive results; i = inactive; . = no result given. Cut-off read from the data, not from the text of the source, unless noted: active = IC50 below about 9 µM; inactive = the rest.

SMILES | rCAG binder | NR1D1 modulator | NR2E3 ag-1 | NR2E3 ag-2 | PG9 Ab binder | PG9 bind confirm | PGV04 Ab binding | Rev-erbA confirm | RORg DNA counter | others
COc1cc(/C=C2\CC/C(=C\c3cc(OC)c(OC)c(OC)c3)C2=O)cc(OC)c1OC | 5 | -5 | 0 | -4 | -2 | . | . | . | .
COc1ccc(C(=O)Nc2ccccc2C(=O)Nc2ccc(C(=O)O)cc2)cc1 | 14 | -6 | 1 | -38 | 0 | . | . | . | .
COc1ccc(C(=O)NC(=S)Nc2ccc3[nH]c(=O)[nH]c3c2)c(OC)c1 | 5 | 101* | -1 | -12 | 37* | 53* | 52* | 55* | i | PG9 bind DR=i;PGV04 binding DR=6.3*;PG126 binding DR=6.8*
CC(C)N(Cc1nnc(-c2ccccc2Cl)o1)C(=O)COc1cccc(Cl)c1 | -1 | -9 | . | -2 | -1 | . | . | . | .
COc1ccc(CNC(=O)CCCn2c(=S)[nH]c3cc4c(cc3c2=O)OCO4)cc1 | 1 | 56* | 6 | -5 | 26* | 17* | 21* | 36* | >40
Cc1ccc(S(=O)(=O)NCc2ccccn2)c(C)c1C | -1 | -4 | 4 | 0 | -3 | . | . | . | .
COc1cc(NC(=O)CCn2c(=S)[nH]c3ccccc3c2=O)cc(OC)c1OC | 4 | 27* | . | 3 | 81* | 79* | 81* | 36* | >40
O=C(Cn1cnc2sc(-c3ccccc3)cc2c1=O)NCCc1ccccc1 | 3 | 65* | -3 | -3 | 9.1* | 40* | 60* | 28* | .
COc1ccc(-n2c(SCC(=O)Nc3ccccc3C)nc(O)c(Cc3ccccc3)c2=O)cc1 | 17 | 0 | 2 | -19 | 0 | . | . | . | .
CCOc1cc(C(=O)Nc2ccc(S(=O)(=O)NC3=NCCCCC3)cc2)cc(OCC)c1OCC | -9 | -3 | -3 | 11 | -4 | . | . | . | .
O=c1[nH]cnc2c1sc1nc3c(c(-c4ccc(Cl)cc4)c12)CCC3 | 5 | 39* | -2 | -22 | 11* | 28* | 16* | 10 | . | PG9 bind DR=i;PGV04 binding DR=6.4*;PG126 binding DR=8.6*
C[C@@H]1CN([C@@H](C)CO)C(=O)CCCn2cc(nn2)CO[C@H]1CN(C)C(=O)Nc1ccccc1 | -1 | 4 | . | . | 2 | . | . | . | .
COC(=O)c1c(NC(C)=O)sc(C(=O)Nc2ccccc2F)c1C | 0 | 26* | 0 | -8 | 31* | 36* | 45* | 21* | .
Cc1cccc2cc(C#N)c(SCC(=O)NCc3cccs3)nc12 | -1 | 87* | -7 | 20 | 42* | 50* | 75* | 61* | i
CCOC(=O)c1sc(=NC(=O)c2ccc(C)cc2)n(C)c1C | -2 | 20* | -3 | -106 | 22* | 22* | 53* | 9 | .
C=CCNC(=O)c1cc(-c2ccc(Br)cc2)on1 | 0 | 4 | 4 | -72 | 9.4* | 25* | 28* | . | .
N#Cc1cc2c(nc1SCc1ccccc1)CCCC2 | 1 | 28* | 0 | 0 | 36* | 44* | 76* | 21* | .
COc1ccc(CNC(=O)Cn2nc(-c3ccc4c(c3)OCCO4)ccc2=O)cc1 | -1 | -2 | 1 | 6 | -2 | . | . | . | .
Cc1ccc(Cl)cc1Nc1nc(-c2sc(NC(=O)c3ccco3)nc2C)cs1 | 30 | -2 | 0 | 13 | -4 | . | . | . | .
O=C(NCc1ccccc1)c1onc(CS(=O)(=O)c2ccccn2)c1C(=O)NCc1ccccc1 | 0 | -3 | 3 | -3 | 1 | . | . | . | .
Cc1ccc2nc(SCC(=O)Nc3ccc4sc(C)nc4c3)c(C#N)cc2c1 | -1 | 73* | -2 | -7 | 33* | 30* | 54* | 71* | >40
COc1ccc(NC(C)=O)cc1NC(=O)c1cccc(S(=O)(=O)N2CCc3ccccc32)c1 | 8 | 4 | 7 | 0 | 2 | . | . | . | .
O=C(CSc1nc2ncc(Cl)cc2[nH]1)c1c[nH]c2ccccc12 | 19 | 23* | 10 | -9 | 35* | 35* | 51* | 23* | .
Cc1cccc(NC(=O)C2CCCN(S(=O)(=O)c3cccc4nsnc34)C2)c1 (stereo not given) | 1 | 155* | 6 | -3 | 65* | 64* | 58* | 79* | >40 | PG9 bind DR=4.3*;PGV04 binding DR=3.9*;PG126 binding DR=4.3*
CC(=O)c1cccc(NC(=O)C(C)OC(=O)c2cccc(S(=O)(=O)N3CCN(C)CC3)c2)c1 (stereo not given) | 5 | -7 | 2 | -11 | 1 | . | . | . | .
SMILES | rCAG binder | NR1D1 modulator | NR2E3 ag-1 | NR2E3 ag-2 | PG9 Ab binder | PG9 bind confirm | PGV04 Ab binding | Rev-erbA confirm | RORg DNA counter | others
O=C(COC(=O)c1n[nH]c2ccccc12)NC(=O)NC1CCCC1 | 0 | 3 | 2 | 0 | -1 | . | . | . | .
Cc1cc(N2CCN(C(=O)OC(C)(C)C)C[C@H]2C)ccc1N1CC[C@@H](O)C1 | 0 | 0 | . | . | 4 | . | . | . | .
Cc1cc2nc(-c3ccc(F)cc3)c(CC(C)(C)C)n2c(C)c1Br | -2 | 1 | . | 2 | -2 | . | . | . | .
N#C/C(=C/c1ccc(OCc2ccc(C(=O)O)cc2)c(Br)c1)c1cccc(F)c1 | 17 | 9 | -4 | -29 | -1 | . | . | . | .
CN(C)c1ccc(-c2csc(C(O)(c3ccccc3)C(F)(F)F)n2)cc1 (stereo not given) | 6 | 5 | . | -70 | -1 | . | . | . | .
CC(=O)Nc1ccc(C(=O)CSc2cc(C)c3cccc(C)c3n2)cc1 | 5 | 37* | 1 | -12 | 17* | 23* | 48* | 30* | .
O=C(COC(=O)c1n[nH]c2ccccc12)NC(=O)NC12CC3CC(CC(C3)C1)C2 | 4 | 17* | 11 | -24 | 18* | 22* | 31* | 31* | .
COC(=O)C1=C(C)N(Cc2ccccc2C(F)(F)F)C(=NCc2ccccc2)NC1c1ccc(F)cc1 (stereo not given) | 2 | 2 | . | . | 1 | . | . | . | .
Cc1ccc2nc3c(cc(C(=O)NC4CCS(=O)(=O)C4)n3Cc3ccccc3)c(=O)n2c1 (stereo not given) | 2 | 26* | 0 | -9 | 23* | 20* | 31* | 0 | .
Cc1ccc(-n2nc3c(N4CCC(C(=O)NCCc5cccs5)CC4)nnc(C)c3c2C)cc1 | -7 | 30* | 1 | 10 | 12* | 25* | 36* | 36* | >40
